# Bioassay records: PubChem BioAssay, several laboratories
# Hits are enriched below; roughly 2.2% of the tested compounds scored in any of these assays.
# HIV Env fusion: inhibitors of HIV Env-mediated cell fusion. HeLa-JRFL Env/CEM21 cell fusion, luciferase. inhibition, % at 12.3 µM. 360,000 compounds, 1.1% hits;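 active = mean replicate inhibition score of at least 50 and every replicate individually at or above 50; inconclusive = only one of the two criteria met; inactive = mean below 50 and not all replicates reaching 50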
# GalR3 antagonist: antagonists of human GalR3; O60755; HEK293 GalR3-CNG cAMP membrane potential fluorescence; galR3 body fused to GalR1 C-terminus; inhibition, % at 3 µM; 360,000 compounds, 0.44% hits; AID 651719;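 active = inhibition above the screen-wide average plus 3 SD, cut at about 13% in these data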;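 also: forskolin and galanin both at EC90 stimulate the cells; cAMP rise reported by CNG channel membrane potential dye signal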
# Target sequence (O60755 1-299 limits assumed): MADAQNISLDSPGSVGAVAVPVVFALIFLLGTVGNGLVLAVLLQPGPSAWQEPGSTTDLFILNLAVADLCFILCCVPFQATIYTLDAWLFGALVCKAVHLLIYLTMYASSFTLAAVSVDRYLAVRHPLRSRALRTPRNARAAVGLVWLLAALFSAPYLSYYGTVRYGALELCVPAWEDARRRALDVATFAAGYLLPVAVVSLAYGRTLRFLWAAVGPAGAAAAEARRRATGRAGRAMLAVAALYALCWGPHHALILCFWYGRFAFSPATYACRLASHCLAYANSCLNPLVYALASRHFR
# FXN GAA850 act: activators of GAA850 frataxin (FXN) promoter | activation, % at 6 µM | AID 540364 | 360,000 compounds, 0.56% hits | HEK293 lucGAA850 FXN promoter luciferase reporter, 24 h; percent of 10 µM SAHA response;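 active = activation above the average of all compounds screened plus 3 SD, cutoff fixed separately per campaign, cut at about 7.5% in these data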
# NR2E3 ag-1: agonists of human nuclear receptor NR2E3; Q9Y5X4; GST-NR2E3/biotin-RetCOR TR-FRET, 1536-well; inhibition of corepressor binding, % at 4.78 µM; 320,000 compounds, 0.12% hits;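 active = percent inhibition above the cutoff of mean plus 3 SD of all tested compounds, set per screening campaign, cut at about 20% in these data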
# Target sequence (Q9Y5X4 whole entry, looked up): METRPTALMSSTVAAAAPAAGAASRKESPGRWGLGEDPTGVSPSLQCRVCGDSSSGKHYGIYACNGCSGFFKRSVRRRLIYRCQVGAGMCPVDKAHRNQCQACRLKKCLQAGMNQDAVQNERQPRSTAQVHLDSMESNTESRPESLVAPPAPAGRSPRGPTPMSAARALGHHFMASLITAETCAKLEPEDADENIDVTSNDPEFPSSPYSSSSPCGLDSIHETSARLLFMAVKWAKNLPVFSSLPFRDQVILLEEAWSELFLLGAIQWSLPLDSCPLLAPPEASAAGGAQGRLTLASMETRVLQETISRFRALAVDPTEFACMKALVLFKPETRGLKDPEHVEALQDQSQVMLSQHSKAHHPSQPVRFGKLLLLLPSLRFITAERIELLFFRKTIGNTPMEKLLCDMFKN
#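 system = GST-tagged NR2E3 plus biotinylated RetCOR corepressor | input = 1.35 nM GST-NR2E3 | also added = 7 nM biotin-RetCOR | schedule = 5 h incubation at 4 °C | measured by = TR-FRET with europium anti-GST and streptavidin-D2, 340 nm excitation | read-out = percent loss of FRET ratio relative to control wells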
# V-ATPase pH: regulators of yeast V-ATPase proton transport. S. cerevisiae, pHLuorin cytosolic pH fluorescence. response, % at 10 µM. 350,000 compounds, 0.37% hits; in the data active = response mostly above about 7.3%, no sharp cut-off; inactive = mostly below about 5.4%; also: actives read high
# NR2E3 ag-2: agonists of human NR2E3 nuclear receptor | Q9Y5X4 | CHO-S Gal4-NCOR/VP16-NR2E3 two-hybrid, luciferase | inhibition of corepressor binding, % at 3.98 µM | 360,000 compounds, 0.35% hits;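 active = inhibition above the mean of all tested compounds plus 3 SD, cut at about 70% in these data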;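 also: higher means lower luciferase signal from less NR2E3 corepressor binding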
# GAA30 FXN cntr: GAA30 FXN promoter activation counter-screen; HEK293 lucGAA30 FXN promoter luciferase, 24 h; DMSO = 0%, 5 µM ipriflavone = 100%; activation, % at 6 µM; shares compounds with FXN GAA850 act; 1,900 compounds, 66% hits;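 active = mean activation above the mean of solvent-only control wells plus 3 SD, cut at about 22% in these data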;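 also: counterscreen of GAA850 promoter hits where activity marks nonselective or luminescence artifacts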
# GAA850 confirm: GAA850 FXN promoter activation confirmation | shares compounds with FXN GAA850 act | HEK293 lucGAA850 FXN promoter luciferase reporter, 24 h; 100% = activation by SAHA | activation, % at 6 µM | 1,900 compounds, 86% hits | AID 588351;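 active = mean activation above a set limit taken from the primary screen, cut at about 8% in these data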
# Hits are given with their value; n = inactive; u = inconclusive; x = no result given.
SMILES,HIV Env fusion,GalR3 antagonist,FXN GAA850 act,NR2E3 ag-1,V-ATPase pH,NR2E3 ag-2,GAA30 FXN cntr,GAA850 confirm
Cc1noc(C)c1S(=O)(=O)N(C)C[C@@H]1OCCCC[C@@H](C)Oc2ccc(NC(=O)Nc3ccc4c(c3)OCO4)cc2C(=O)N([C@H](C)CO)C[C@@H]1C,n,x,x,x,x,x,x,x
CN1/C(=C\C(=O)c2cccnc2)C(C)(C)c2ccccc21,n,n,n,n,n,n,x,x
CCOC(=O)c1cnc2cc3c(cn2c1=O)CCCC3,x,n,8.2,n,n,n,98,34
O=C(Nc1ccccc1F)N[C@H]1CC[C@H](CCNS(=O)(=O)c2ccc(Cl)cc2)O[C@@H]1CO,n,x,x,x,x,x,x,x
CCOC(=O)/C=C/COc1ccccc1[N+](=O)[O-],n,n,8.3,n,n,n,89,27
Clc1ccc(-c2nnc(-c3ccco3)o2)cc1,n,n,12,n,n,n,108,41
Cc1ccc(N2CCN(S(=O)(=O)N3CCCCCC3)CC2)cc1Cl,x,n,n,n,n,n,x,x
COc1cc2c(c(Br)c1N)-c1cc(Br)c(N)cc1C2=O,n,n,11.4,x,n,n,90.8,45.9
COc1ccc(COC(=O)C2=C(C)NC(=O)NC2c2ccc(OC)c(OC)c2)cc1 (stereo not given),n,n,n,n,n,n,x,x
COC(=O)[C@]1(C)N[C@H](CN(C)C(=O)Nc2ccc(C)cc2)[C@@H]2C(=O)N(Cc3ccccc3)C(=O)[C@@H]21,64,n,12,x,n,n,25,n
COc1ccc(N2CCN(C(=O)c3ccc(CNS(=O)(=O)c4ccc(C)cc4)cc3)CC2)cc1,n,n,n,n,n,n,x,x
COCc1ccc(-c2ccc3c(c2)c(C#Cc2ccsc2)c(-c2cc(OC)cc(OC)c2)n3C)cc1,n,n,n,n,n,n,x,x
CN(C)S(=O)(=O)n1cc(/C=C(\NC(=O)c2ccccc2Cl)C(=O)N2CCCC2)c2ccccc21,n,n,8.8,n,n,n,n,11.5
CCOC(=O)c1ccc2[nH]c3c(c2c1)CCCCC3=O,x,n,8.1,n,n,n,65,25
C=CCc1c(C)nc(-c2ccccc2)nc1Nc1ccccc1O,n,n,7.9,n,n,n,30,21
CCCCCCNC(=O)N1C/C=C\C(c2ccc(OC)cc2)N(Cc2ccc(F)cc2)C(=O)C1 (stereo not given),n,n,n,n,n,n,x,x
Cc1ccc(-n2c(-c3nn(C)cc3Cl)n[nH]c2=S)cc1,n,n,n,n,n,n,x,x
COc1cc(OC)cc(C(=O)Oc2ccc(/C=N/Nc3nc4ccccc4s3)cc2OC)c1,n,n,8.0,n,n,n,116.5,36.1
CCOC(=O)C1=C(CSc2nc(-c3ccccc3)ccc2C#N)OC(N)=C(C#N)C1c1ccc(OC)cc1 (stereo not given),x,n,8.9,n,n,n,66.0,24.8
COc1ccc(C(=O)N/N=C/c2ccc(OC)c(CN3CCCc4ccccc43)c2)cc1,x,n,9.3,n,n,n,n,n
C[C@H](CO)N1C[C@H](C)[C@H](CN(C)S(=O)(=O)c2ccc(Cl)cc2)OCc2ccccc2-c2c(n(C)c3ccccc23)C1=O,82,n,12,x,n,n,n,9.8
COc1ccc(/C=N/NC(=O)c2cccnc2)cc1CN1CCCc2ccccc21,n,n,n,n,n,n,x,x
COc1ccc(CCNc2nc(-c3ccncc3)cs2)cc1OC,n,n,n,n,n,n,x,x
Oc1ccccc1CNc1cnc2ccccc2c1,x,n,n,n,n,n,x,x
CCC(=O)Nc1ccc2c(c1)C(=O)N(C)[C@@H]1CC[C@@H](CC(=O)NCCc3ccccc3)O[C@@H]1CO2,n,x,x,x,x,x,x,x
SMILES,HIV Env fusion,GalR3 antagonist,FXN GAA850 act,NR2E3 ag-1,V-ATPase pH,NR2E3 ag-2,GAA30 FXN cntr,GAA850 confirm
CCOc1ccc(Nc2n[nH]c(=S)s2)cc1,n,n,9.8,n,n,n,116,32
C[C@@H]1CN([C@H](C)CO)C(=O)c2cc(NC(=O)c3ccncc3)ccc2O[C@@H](C)CCCCO[C@@H]1CN(C)S(=O)(=O)c1ccc(Cl)cc1,n,x,x,x,x,x,x,x
Cc1cc(C(=O)Cn2ncc(Cl)c(Cl)c2=O)c(C)n1CC(F)(F)F,n,n,13.7,n,n,n,n,22.5
Cc1ccc(C2CC(=O)C(C=NCCN3CCN(CC(=O)Nc4cc(C)cc(C)c4)CC3)=C(O)C2)cc1 (stereo not given),n,n,8.5,x,n,n,n,n
CCCc1ccc(-c2ccc(-c3noc(-c4ccncc4)n3)cc2)nc1,n,n,n,n,n,n,x,x
C[C@@H]1CCCCO[C@@H](CN(C)C(=O)c2ccccc2)[C@H](C)CN([C@@H](C)CO)C(=O)c2cc(NC(=O)C3CCCCC3)ccc2O1,n,x,x,x,x,x,x,x
CCCCOC(=O)Nc1ccc(N2CCCCC2)cc1,n,n,8.1,n,n,n,92.6,30.9
C=CCSc1nc(N)c(NC(=O)c2ccco2)c(=O)[nH]1,x,x,14,n,n,n,28,9.8
COc1cc(/C=N/Nc2nc3ccccc3s2)ccc1OC(=O)c1ccccc1F,n,n,9.3,n,n,n,118.4,40.9
Cc1ccc2nc(-c3ccc(NS(=O)(=O)c4ccc(F)c(F)c4)cc3)sc2c1,n,n,10.2,n,n,n,108.3,35.1
CC(C)C[C@@]12C(=O)N(c3cccc(F)c3)C(=O)N1[C@H](c1ccc(Cl)cc1)[C@@H]1C(=O)N(C3CCCCC3)C(=O)[C@@H]12,95,n,16,n,n,n,25,14
Cn1c(CNc2ccc(O)cc2)nc2ccccc21,n,n,8.3,n,n,n,86.2,26.2
C[C@@H]1CN([C@H](C)CO)S(=O)(=O)c2ccc(-c3cccnc3)cc2O[C@@H]1CN(C)C(=O)CC1CC1,n,x,x,x,x,x,x,x
C[C@@H]1CN([C@@H](C)CO)C(=O)c2cc(NC(=O)CCC(F)(F)F)ccc2O[C@@H](C)CCCCO[C@H]1CN(C)Cc1ccc(Cl)c(Cl)c1,n,x,x,x,x,x,x,x
CCn1c2ccccc2c2cc(NC(=O)CSc3nnc(-c4cccc(OC)c4)n3N)ccc21,135.4,n,8.4,n,n,n,n,9.0
O=C(C[C@@H]1CC[C@@H](NC(=O)Nc2ccc3c(c2)OCO3)[C@@H](CO)O1)NCc1ccc(F)cc1,n,x,x,x,x,x,x,x
COc1ccc(-c2ccc(=O)n(Cc3cc(=O)n4ccccc4n3)n2)cc1,x,n,8.1,n,n,n,n,8.8
CN1/C(=C/C(=O)c2nc(S(C)(=O)=O)ncc2Cl)C(C)(C)c2ccccc21,x,x,9.8,n,n,n,n,n
